Measured values taken from ChEMBL document CHEMBL4680102, “Design, Synthesis, and Biological Activity of Substrate Competitive SMYD2 Inhibitors” (J Med Chem, 2016).
Values after ≈ are worked out from the molar mass of the structure shown. Active and inactive are the calls of the source. No cut-off for these calls is given here.

Legend:
[1] = target: T1, N-lysine methyltransferase SMYD2 (Homo sapiens, UniProt Q9NRG4); assay: Inhibition of SMYD2 (unknown origin)
RKO = assay: Antiproliferative activity against human RKO cells assessed as reduction in cell viability at 0.03 to 30 uM incubated for 72 hrs by Alamar blue based assay; format: functional; conditions: dose 0.03-30 µM
Procedure, shortened: (§1)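 Matched p53 wild-type/deficient pairs (HCT116 p53+/+ and p53-/-; RKO-neo and RKO-E6a) seeded in triplicate, attached overnight. Media replaced with DMSO control or compound media, 0.03 to 30 µM, 72 h. Viability read as fluorescence after AlamarBlue incubation. Triplicate in two separate experiments; mean ±SEM.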

[2] = Solubility of compound in 0.1 M phosphate buffer at pH 7.4 at 25 degC after 24 hrs; format: physicochemical
Procedure, shortened: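 Solid sample shaken 24 h in 0.1 M phosphate buffer, pH 7.4, 25 °C.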

[3] = Unbound fraction in human plasma by equilibrium dialysis; format: ADME, cell-free
Procedure, shortened: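 Human plasma, compound added from DMSO stock; fraction unbound (fu%) by equilibrium dialysis.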

[4] = target: T1, N-lysine methyltransferase SMYD2; assay: Inhibition of SMYD2 (unknown origin) expressed in human U2OS cells assessed as reduction in monomethylated p53 levels incubated for 24 hrs by immunofluorescence assay; format: cell-based
Procedure, shortened: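 U2OS plated 8,000 cells/well, transfected (Fugene) with FLAG-tagged wild-type SMYD2 construct. Compound from DMSO in media (final DMSO 0.2%), 24 h. Cells PFA-fixed, stained with anti-FLAG (1:800), polyclonal anti-monomethyl p53 K370 peptide antibody (1:1000) and DAPI, then imaged. IC50 from fluorescent intensity per cell for methylation; DAPI count gave the cell-count IC50.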

HCT-116 [5] = assay: Antiproliferative activity against human HCT-116 cells contains wild-type p53 gene assessed as reduction in cell viability at 0.03 to 30 uM incubated for 72 hrs by Alamar blue based assay; format: functional; conditions: dose 0.03-30 µM; procedure, shortened: as §1
HCT-116 [6] = assay: Antiproliferative activity against human HCT-116 cells deficient in p53 gene assessed as reduction in cell viability at 0.03 to 30 uM incubated for 72 hrs by Alamar blue based assay; format: functional; conditions: dose 0.03-30 µM; procedure, shortened: as §1
[7] = target: T1, N-lysine methyltransferase SMYD2; assay: Ratio of IC50 for SMYD2 (unknown origin) to IC50 for inhibition of SMYD2 (unknown origin) expressed in human U2OS cells; format: cell-based
RKOE6 = assay: Antiproliferative activity against human RKOE6 cells assessed as reduction in cell viability at 0.03 to 30 uM incubated for 72 hrs by Alamar blue based assay; format: functional; conditions: dose 0.03-30 µM; procedure, shortened: as §1
[8] = Intrinsic clearance in human liver microsomes; format: ADME, Microsome; conditions: read-out: CLH
[9] = Distribution coefficient, logD of compound; format: physicochemical; conditions: octanol/water
[10] = target: T1, N-lysine methyltransferase SMYD2; assay: Binding affinity to SMYD2 (unknown origin) by ITC assay
Procedure, shortened: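 Microcal ITC at 23 °C in 25 mM Tris pH 8.5, 50 mM NaCl, 2% DMSO. Cell held ~15 µM SMYD2; syringe 200 µM compound. Eight 4 µL injections gave a final compound:protein molar ratio of ~1.4:1.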

[11] = Intrinsic clearance in human liver microsomes; conditions: read-out: CLH

T1 sequence (Q9NRG4 whole entry): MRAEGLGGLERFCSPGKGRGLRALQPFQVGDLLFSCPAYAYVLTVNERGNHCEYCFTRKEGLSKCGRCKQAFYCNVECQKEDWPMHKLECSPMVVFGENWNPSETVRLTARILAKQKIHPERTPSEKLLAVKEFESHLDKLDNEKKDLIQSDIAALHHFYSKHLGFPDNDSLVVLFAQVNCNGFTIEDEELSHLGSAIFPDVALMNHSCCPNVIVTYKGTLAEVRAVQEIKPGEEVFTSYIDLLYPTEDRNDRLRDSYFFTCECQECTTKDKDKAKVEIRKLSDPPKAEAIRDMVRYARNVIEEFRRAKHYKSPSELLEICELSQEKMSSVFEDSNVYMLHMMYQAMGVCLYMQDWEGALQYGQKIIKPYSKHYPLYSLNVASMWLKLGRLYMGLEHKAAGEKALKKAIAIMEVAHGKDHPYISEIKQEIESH

Structure (SMILES)	IC50 [1] [nM]	solubility at 24 h [2] [µM]	fraction unbound [3]	EC50 [4] [nM]	further results
CNCCCNC(=O)c1cc(-c2ccccc2C)nc2[nH]ncc12	> 83000	–	–	–	–
N#Cc1cc(C(=O)NCCCN2CCCC2)cc(-c2ccccc2N2CCN(CCc3ccc(Cl)c(Cl)c3)CC2)c1	138	34 (≈ 20.1 µg/mL)	< 0.01	425	Activity (RKO): Active; IC50 [4]: 670 nM; Activity (HCT-116 [5]): Active; Activity (HCT-116 [6]): Active; Ratio IC50 [7]: > 2; Activity (RKOE6): Active; microsomal CLint [8]: 73 µL/min/mg
O=C(NCCCN1CCCC1)c1cc(-c2ccccc2Cl)nc2[nH]ncc12	8000	–	–	–	–
Cc1ccccc1-c1cc(C(=O)NCCCN2CCCC2)c2cn[nH]c2n1	5600	> 1000	0.43	–	logD [9]: 1.19; Kd [10]: 1730 nM; microsomal CLint [11]: 92 µL/min/mg
O=C(NCCCN1CCCC1)c1cccc(-c2ccccc2N2CCN(CCc3c[nH]c4ccccc34)CC2)c1	41	246 (≈ 132 µg/mL)	0.033	3460	microsomal CLint [8]: 16 µL/min/mg
COc1ccc(CCN2CCN(c3ccccc3-c3cc(C(=O)NCCCN4CCCC4)ccn3)CC2)cc1	1050	> 1000	0.34	2440	–
CCc1ccccc1-c1cc(C(=O)NCCCN2CCCC2)c2cn[nH]c2n1	8400	–	–	–	–
O=C(NCCCN1CCCC1)c1cccc(-c2ccccc2N2CCN(CCc3ccc(Cl)cc3)CC2)c1	114	332 (≈ 176 µg/mL)	0.012	3120	microsomal CLint [8]: 30 µL/min/mg
CNc1cc(C(=O)NCCCN2CCCC2)cc(-c2ccccc2C)n1	17700	–	–	–	–
COc1cc(C(=O)NCCCN2CCCC2)cc(-c2ccccc2C)n1	9900	–	–	–	–
O=C(NCCCN1CCCC1)c1ccnc(-c2ccccc2N2CCN(CCc3c[nH]c4ccccc34)CC2)c1	62	923 (≈ 495 µg/mL)	0.34	5610	–
COc1ccccc1-c1cc(C(=O)NCCCN2CCCC2)c2cn[nH]c2n1	14500	–	–	–	–
Cc1ccccc1-c1cc(C(=O)NCCCN(C)C)c2cn[nH]c2n1	> 61000	–	–	–	–
Cc1ccccc1-c1cc(C(=O)NCC(O)CN2CCCC2)c2cn[nH]c2n1 (stereo not drawn)	12100	–	–	–	–
Cc1ccccc1-c1cc(C(=O)NCCCN2CCOCC2)c2cn[nH]c2n1	41300	–	–	–	–
NCC1(C(=O)Nc2ccc(Cl)cc2)CCN(c2ncnc3[nH]nc(C4CC4)c23)CC1	–	–	–	–	Activity [10]: Active
COc1cccc(CCN2CCN(c3ccccc3-c3cc(C(=O)NCCCN4CCCC4)ccn3)CC2)c1	440	> 1000	0.41	1220	–
COc1cc(C(=O)NCCCN2CCCC2)cc(-c2ccccc2C)c1	22100	–	–	–	–
CCOc1cccc(C(=O)NC2CC3(CCNCC3)c3ccccc32)c1 (stereo not drawn)	–	–	–	–	Activity [10]: Active
O=C(NCCCN1CCCC1)c1cc(-c2ccccc2F)nc2[nH]ncc12	16800	–	–	–	–
O=C(NCCCN1CCCC1)c1ccnc(-c2ccccc2N2CCN(CCc3ccc(Cl)c(Cl)c3)CC2)c1	120	790 (≈ 448 µg/mL)	0.014	5570	–
O=C(NCCCN1CCCC1)c1cccc(-c2ccccc2N2CCN(CCc3ccc(Cl)c(Cl)c3)CC2)c1	165	34 (≈ 19.2 µg/mL)	< 0.01	3230	microsomal CLint [8]: 68 µL/min/mg
O=C(NCCCN1CCCC1)c1cncc(-c2ccccc2N2CCN(CCc3ccc(Cl)c(Cl)c3)CC2)c1	38	393 (≈ 223 µg/mL)	0.011	450	–

Structure (SMILES)	IC50 [1] [nM]	solubility at 24 h [2] [µM]	fraction unbound [3]	EC50 [4] [nM]	further results
COc1cccc(CCN2CCN(c3ccccc3-c3cccc(C(=O)NCCCN4CCCC4)c3)CC2)c1	273	815 (≈ 429 µg/mL)	0.1	3500	microsomal CLint [8]: 36 µL/min/mg
Cc1cccc(CCN2CCN(c3ccccc3-c3cccc(C(=O)NCCCN4CCCC4)c3)CC2)c1	211	722 (≈ 369 µg/mL)	0.053	4140	microsomal CLint [8]: 35 µL/min/mg
COc1cccc(CNC2CCN(c3ccccc3-c3cncc(C(=O)NCCCN4CCCC4)c3)CC2)c1	39	915 (≈ 483 µg/mL)	0.14	5760	logD [9]: 1.9; microsomal CLint [11]: 28 µL/min/mg
CN(CCCN1CCCC1)C(=O)c1cc(-c2ccccc2Br)nc2[nH]ncc12	7300	–	–	–	–
O=C(NCCCN1CCCC1)c1cncc(-c2ccccc2N2CCN(CCc3c[nH]c4ccccc34)CC2)c1	17	858 (≈ 461 µg/mL)	0.17	1020	Activity (RKO): Active; IC50 [4]: 2430 nM; Activity (HCT-116 [5]): Active; Activity (HCT-116 [6]): Active; Ratio IC50 [7]: > 2; Activity (RKOE6): Active
Cc1ccccc1-c1cc(C#N)cc(C(=O)NCCCN2CCCC2)c1	7300	–	–	–	–
Cc1ccccc1-c1cc(C(=O)NCC(Cc2ccccc2)CN2CCCC2)c2cn[nH]c2n1 (stereo not drawn)	3600	–	–	–	–
O=C(NCCCN1CCCC1)c1cccc(-c2ccccc2N2CCN(CCc3ccccc3)CC2)c1	339	851 (≈ 423 µg/mL)	0.08	4910	microsomal CLint [8]: 30 µL/min/mg
Cc1cccc(CCN2CCN(c3ccccc3-c3cc(C#N)cc(C(=O)NCCCN4CCCC4)c3)CC2)c1	31	588 (≈ 315 µg/mL)	0.023	1210	microsomal CLint [8]: 43 µL/min/mg
CCn1cncc1CN1CCc2[nH]c(=O)cc(-c3ccc(Cl)cc3)c2C1	–	–	–	–	Activity [10]: Active
COc1cccc(CCN2CCN(c3ccccc3-c3cc(C#N)cc(C(=O)NCCCN4CCCC4)c3)CC2)c1	59	602 (≈ 332 µg/mL)	0.073	2690	microsomal CLint [8]: 74 µL/min/mg
Cc1ccccc1-c1cccc(C(=O)NCCCN2CCCC2)c1	17400	–	–	–	–
Cc1ccccc1-c1cc(C(=O)NCCCN2CCCC2)ccn1	8800	–	–	–	–
Cc1ccccc1-c1cc(C(=O)N2CCC(N3CCCCC3)CC2)c2cn[nH]c2n1	16900	–	–	–	–
O=C(NCCCN1CCCC1)c1ccnc(-c2ccccc2N2CCN(CCc3ccc(Cl)cc3)CC2)c1	305	> 1000	0.13	1620	–
Cc1ccccc1-c1cc(C(=O)NCCCN2CCCC2)c2c(C)n[nH]c2n1	8900	–	–	–	–
Cc1ccccc1-c1cc(C(=O)NCCCN2CCC(N3CCCCC3)CC2)c2cn[nH]c2n1	19600	–	–	–	–
Cc1ccccc1-c1cc(C(=O)NCCCN2CCCC2)c2c(C3CC3)n[nH]c2n1	13300	–	–	–	–
O=C(NCCCN1CCCC1)c1cc(-c2ccccc2N2CCN(CCc3ccc(Cl)c(Cl)c3)CC2)nc2[nH]ncc12	65	174 (≈ 106 µg/mL)	< 0.01	549	logD [9]: > 3.5; microsomal CLint [11]: > 300 µL/min/mg
N#Cc1cc(C(=O)NCCCN2CCCC2)cc(-c2ccccc2N2CCN(CCc3c[nH]c4ccccc34)CC2)c1	28	396 (≈ 222 µg/mL)	0.038	270	microsomal CLint [8]: 21 µL/min/mg
O=C(NCCCN1CCCC1)c1cncc(-c2ccccc2OC2CN(CCc3ccc(Cl)c(Cl)c3)C2)c1	12	> 1000	0.11	> 24000	logD [9]: 2.4; microsomal CLint [11]: 33.5 µL/min/mg
Cc1ccccc1-c1cc(C(=O)NCCCN2CCCCC2)c2cn[nH]c2n1	13500	–	–	–	–
